Test results from PMC3428514 (Molecular cell, 2012).
Peptide text beside a SMILES is read from it.

Key:
caspase-8 = caspase-8 (Homo sapiens, UniProt Q14790); assay: caspase-8 dimerization by Superdex 200 gel filtration; format: biochemical; details: 10 μM, 15 minutes at 30°C
Outline: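 Recombinant caspase-8 (100 nM) incubated 15 min at 30°C with test compound at 10 μM, DMSO, or 10 μM Ac-VAD-CHO, then run on Superdex 200 gel filtration. Collected fractions analysed by SDS-PAGE with Coomassie Blue staining, and caspase activity measured in each fraction.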

Cdc25B = details: read-out: IC50, Cdc25B; ref Vogt et al., 2003; cited from earlier work
X-IAP = details: read-out: IC50, X-IAP; ref Glover et al., 2003; cited from earlier work

Chain of caspase-8 (Q14790 217-479, species assumed): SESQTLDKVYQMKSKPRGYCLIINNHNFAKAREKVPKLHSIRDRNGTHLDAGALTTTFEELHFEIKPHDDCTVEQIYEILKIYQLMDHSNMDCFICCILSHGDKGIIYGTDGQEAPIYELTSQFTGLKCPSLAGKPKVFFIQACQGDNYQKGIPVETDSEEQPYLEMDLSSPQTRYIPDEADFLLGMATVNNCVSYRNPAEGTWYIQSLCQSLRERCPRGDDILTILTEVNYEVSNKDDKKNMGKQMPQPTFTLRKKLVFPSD

CC(=O)N[C@H](C(=O)N[C@@H](C)C(=O)N[C@H](C=O)CC(=O)O)C(C)C [Ac-VAD-CHO] (Ac-Val-Ala-Asp-aldehyde)
effect on caspase-8 dimerization (caspase-8): shift to the dimeric species

CSC(=S)NN=C(c1ccccn1)c1ccccn1.[Cu][Br] [Comp-C]
IC50 (Cdc25B): > 10 µM
IC50 (X-IAP): > 10 µM
